Key:
Type in all cases: functional
T47D = assay: Antiproliferative activity against human T47D cells after 48 hrs by sulforhodamine B assay
Procedure, shortened: (§1)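 NCI 60-cell-line panel screen: single dose 10 µM first, then 5-dose testing (0.01, 0.1, … molar series). For each line, GI50 is the molar concentration giving 50% inhibition of net cell growth, TGI gives total inhibition of net growth, and LC50 gives 50% net cell death. Method follows the NCI DTP protocol.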

[1] = Antiproliferative activity against human […] cells after 48 hrs by sulforhodamine B assay
Procedure, shortened: (§2)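 NCI 60-cell-line panel covering nine cancer types (leukemia, non-small cell lung, colon, CNS, melanoma, ovarian, renal, prostate, breast). Compounds were first tested at a single dose, then in a five-dose screen (series starting 0.01, 0.1 …) if they met NCI threshold criteria. Reported per line: GI50 (molar concentration inhibiting 50% net growth), TGI (total growth inhibition) and LC50 (50% net cell death).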

HOP-62 = assay: Antiproliferative activity against human HOP62 cells after 48 hrs by sulforhodamine B assay; conditions: HOP-62, 48 h; procedure, shortened: as §2
HOP-92 = assay: Antiproliferative activity against human HOP92 cells after 48 hrs by sulforhodamine B assay; conditions: HOP-92, 48 h; procedure, shortened: as §2
NCI-H322M = assay: Antiproliferative activity against human NCI-H322M cells after 48 hrs by sulforhodamine B assay; procedure, shortened: as §2
NCI-H460 = assay: Antiproliferative activity against human NCI-H460 cells after 48 hrs by sulforhodamine B assay; conditions: NCI-H460, 48 h; procedure, shortened: as §2
NCI-H522 = assay: Antiproliferative activity against human NCI-H522 cells after 48 hrs by sulforhodamine B assay; conditions: NCI-H522, 48 h; procedure, shortened: as §2
COLO 205 = assay: Antiproliferative activity against human COLO205 cells after 48 hrs by sulforhodamine B assay; conditions: COLO 205, 48 h; procedure, shortened: as §2
HCC 2998 = assay: Antiproliferative activity against human HCC2998 cells after 48 hrs by sulforhodamine B assay; conditions: HCC 2998, 48 h; procedure, shortened: as §2
HCT-15 = assay: Antiproliferative activity against human HCT15 cells after 48 hrs by sulforhodamine B assay; conditions: HCT-15, 48 h; procedure, shortened: as §2
KM12 = assay: Antiproliferative activity against human KM12 cells after 48 hrs by sulforhodamine B assay; conditions: KM12, 48 h; procedure, shortened: as §2
SF-268 = assay: Antiproliferative activity against human SF268 cells after 48 hrs by sulforhodamine B assay; conditions: SF-268, 48 h; procedure, shortened: as §2
SF-295 = assay: Antiproliferative activity against human SF295 cells after 48 hrs by sulforhodamine B assay; conditions: SF-295, 48 h; procedure, shortened: as §2
SNB-19 = assay: Antiproliferative activity against human SNB19 cells after 48 hrs by sulforhodamine B assay; conditions: SNB-19, 48 h; procedure, shortened: as §2
SNB-75 = assay: Antiproliferative activity against human SNB75 cells after 48 hrs by sulforhodamine B assay; conditions: SNB-75, 48 h; procedure, shortened: as §2
Malme-3M = assay: Antiproliferative activity against human MALME-3M cells after 48 hrs by sulforhodamine B assay; procedure, shortened: as §2
SK-MEL-2 = assay: Antiproliferative activity against human SK-MEL-2 cells after 48 hrs by sulforhodamine B assay; conditions: SK-MEL-2, 48 h; procedure, shortened: as §2
SK-MEL-28 = assay: Antiproliferative activity against human SK-MEL-28 cells after 48 hrs by sulforhodamine B assay; conditions: SK-MEL-28, 48 h; procedure, shortened: as §2
UACC-257 = assay: Antiproliferative activity against human UACC257 cells after 48 hrs by sulforhodamine B assay; conditions: UACC-257, 48 h; procedure, shortened: as §1
UACC-62 = assay: Antiproliferative activity against human UACC62 cells after 48 hrs by sulforhodamine B assay; conditions: UACC-62, 48 h; procedure, shortened: as §1
IGROV-1 = assay: Antiproliferative activity against human IGROV1 cells after 48 hrs by sulforhodamine B assay; conditions: IGROV-1, 48 h; procedure, shortened: as §2
OVCAR-5 = assay: Antiproliferative activity against human OVCAR5 cells after 48 hrs by sulforhodamine B assay; conditions: OVCAR-5, 48 h; procedure, shortened: as §2
SK-OV-3 = assay: Antiproliferative activity against human SKOV3 cells after 48 hrs by sulforhodamine B assay; conditions: SK-OV-3, 48 h; procedure, shortened: as §2
A498 = assay: Antiproliferative activity against human A498 cells after 48 hrs by sulforhodamine B assay; conditions: A498, 48 h; procedure, shortened: as §2
ACHN = assay: Antiproliferative activity against human ACHN cells after 48 hrs by sulforhodamine B assay; procedure, shortened: as §2
CAKI-1 = assay: Antiproliferative activity against human Caki1 cells after 48 hrs by sulforhodamine B assay; conditions: CAKI-1, 48 h; procedure, shortened: as §2
RXF 393 = assay: Antiproliferative activity against human RXF393 cells after 48 hrs by sulforhodamine B assay; conditions: RXF 393, 48 h; procedure, shortened: as §2
SN12C = assay: Antiproliferative activity against human SN12C cells after 48 hrs by sulforhodamine B assay; procedure, shortened: as §2
PC-3 = assay: Antiproliferative activity against human PC3 cells after 48 hrs by sulforhodamine B assay; conditions: PC-3, 48 h; procedure, shortened: as §2
DU-145 = assay: Antiproliferative activity against human DU145 cells after 48 hrs by sulforhodamine B assay; conditions: DU-145, 48 h; procedure, shortened: as §2
[2] = Antiproliferative activity against human Hs 578T cells after 48 hrs by sulforhodamine B assay; procedure, shortened: as §2
[3] = read-out: LC50 (the source's name)

## Nc1ccc2c(c1)c(N)nn2C(=O)Nc1ccc(Cc2ccccc2)cc1
T47D
  GI50: 5.8 µM
  LC50 (concentration giving 50% net cell death): 66 µM
  TGI: 22.8 µM
[1]
  GI50: 5.14 µM
  TGI: 35 µM
[1]; [3]
  CC50: > 100 µM
HOP-62
  GI50: 11.2 µM
  LC50 (concentration causing 50% net cell death): 65.3 µM
  TGI: 27 µM
HOP-92
  GI50: 10.4 µM
  LC50: 57.4 µM
  TGI: 24.4 µM
NCI-H322M
  GI50: 13 µM
  TGI: 27.5 µM
NCI-H322M; [3]
  CC50: 58.3 µM
NCI-H460
  GI50: 4.64 µM
  TGI: 23.8 µM
NCI-H460; [3]
  CC50: > 100 µM
NCI-H522
  GI50: 14.7 µM
  LC50 (concentration causing 50% net cell death): > 100 µM
  TGI: 39.6 µM
COLO 205
  GI50: 13.1 µM
  LC50 (concentration causing 50% net cell death): 53.9 µM
  TGI: 26.5 µM
HCC 2998
  GI50: 4.17 µM
  TGI: 14.8 µM
HCC 2998; [3]
  CC50: 40.9 µM
HCT-15
  GI50: 2.75 µM
  LC50 (concentration causing 50% net cell death): 50.5 µM
  TGI: 14.2 µM
KM12
  GI50: 3.34 µM
  TGI: 15.1 µM
KM12; [3]
  CC50: 41.3 µM
SF-268
  GI50: 13 µM
  TGI: 30.7 µM
SF-268; [3]
  CC50: 72.5 µM
SF-295
  GI50: 3.96 µM
  LC50: 45.4 µM
  TGI: 15.1 µM
SNB-19
  GI50: 13.9 µM
  TGI: 27.3 µM
SNB-19; [3]
  CC50: 53.6 µM
SNB-75
  GI50: 17.4 µM
  LC50 (concentration causing 50% net cell death): 57.1 µM
  TGI: 31.5 µM
Malme-3M
  GI50: 18 µM
  LC50 (concentration causing 50% net cell death): > 100 µM
  TGI: 89.8 µM
SK-MEL-2
  GI50: 26.1 µM
  TGI: 48.5 µM
SK-MEL-2; [3]
  CC50: 90.1 µM
SK-MEL-28
  GI50: 13.7 µM
  TGI: 27.8 µM
SK-MEL-28; [3]
  CC50: 56.2 µM
UACC-257
  GI50: 14.5 µM
  TGI: 29.7 µM
UACC-257; [3]
  CC50: 60.8 µM
UACC-62
  GI50: 2.9 µM
  TGI: 12.6 µM
UACC-62; [3]
  CC50: 39.3 µM
IGROV-1
  GI50: 16.4 µM
  TGI: 54.1 µM
IGROV-1; [3]
  CC50: > 100 µM
OVCAR-5
  GI50: 22.6 µM
  TGI: 60.5 µM
OVCAR-5; [3]
  CC50: > 100 µM
SK-OV-3
  GI50: 15.3 µM
  TGI: 37.7 µM
SK-OV-3; [3]
  CC50: 92.8 µM
A498
  GI50: 14.4 µM
  TGI: 28.4 µM
A498; [3]
  CC50: 56.1 µM
ACHN
  GI50: 3.37 µM
  TGI: 13.7 µM
ACHN; [3]
  CC50: 39.6 µM
CAKI-1
  GI50: 4.3 µM
  TGI: 26.8 µM
CAKI-1; [3]
  CC50: > 100 µM
RXF 393
  GI50: 21.4 µM
  TGI: 43.9 µM
RXF 393; [3]
  CC50: 90.1 µM
SN12C
  GI50: 13.4 µM
  TGI: 30.9 µM
SN12C; [3]
  CC50: 71.1 µM
PC-3
  GI50: 4.33 µM
  TGI: 24 µM
PC-3; [3]
  CC50: 87 µM
DU-145
  GI50: 10.9 µM
  TGI: 24 µM
DU-145; [3]
  CC50: 52.6 µM
[2]
  GI50: 17.3 µM
  TGI: 43 µM
[2]; [3]
  CC50: > 100 µM

From ChEMBL document CHEMBL1649392, “Synthesis of substituted 3-amino-N-phenyl-1H-indazole-1-carboxamides endowed with antiproliferative activity” (Eur J Med Chem, 2011)
